Reference: ChEMBL document CHEMBL1159327, “(+)-7S-Hydroxyxestospongin A from the marine sponge Xestospongia sp. and absolute configuration of (+)-xestospongin D” (2002)
Values after ≈ are worked out from the molar mass of the structure shown. Active and inactive are the calls of the source. No cut-off for these calls is given here.

Experiments:
[1] = tested on: Pichia kudriavzevii; test: Antimicrobial activity against Candida krusei after 16 to 18 hrs by microbroth dilution assay; assay type: functional
Procedure, shortened: (§1)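 Broth microdilution susceptibility testing, adapted with minor changes from a published method, incubated at 37 °C for 16–18 h; read-out is the minimum inhibitory concentration. C. krusei and C. glabrata strains came from the University of Texas Medical Center. C. albicans UCD FR1 was raised in-house by repeated passage through Sabouraud medium containing inhibitory fluconazole concentrations.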

[2] = species: Oryctolagus cuniculus; test: Inhibition of IP3-sensitive Ca2+ channel activity in endoplasmic reticulum of rabbit cerebellum assessed as Ca2+ release; assay type: tissue-based
[3] = tested on: Nakaseomyces glabratus; test: Antimicrobial activity against Candida glabrata after 16 to 18 hrs by microbroth dilution assay; assay type: functional; procedure, shortened: as §1
[4] = tested on: Candida albicans; test: Antimicrobial activity against fluconazole-resistant Candida albicans ATCC 14503 after 16 to 18 hrs by microbroth dilution assay; assay type: functional; procedure, shortened: as §1
[5] = tested on: Candida albicans; test: Antimicrobial activity against Candida albicans UCD FRI after 16 to 18 hrs by microbroth dilution assay; assay type: functional; procedure, shortened: as §1
[6] = tested on: Candida albicans; test: Antimicrobial activity against fluconazole-resistant Candida albicans ATCC 14503 up to 300 ug/disk by disk diffusion method; assay type: functional, organism-based
[7] = tested on: Nakaseomyces glabratus; test: Antimicrobial activity against Candida glabrata up to 300 ug/disk by disk diffusion method; assay type: functional, organism-based
Procedure, shortened: (§2)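 Disk diffusion antifungal test, up to 300 μg/disk, read as a zone of inhibition. C. glabrata and C. krusei were clinical strains from the University of Texas Medical Center. C. albicans UCD FR1 was raised in-house by repeated passage through Sabouraud medium containing inhibitory concentrations of fluconazole.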

[8] = tested on: Candida albicans; test: Antimicrobial activity against Candida albicans UCD FRI up to 300 ug/disk by disk diffusion method; assay type: functional, organism-based; procedure, shortened: as §2
[9] = tested on: Pichia kudriavzevii; test: Antimicrobial activity against Candida krusei up to 300 ug/disk by disk diffusion method; assay type: functional, organism-based; procedure, shortened: as §2

| SMILES | MIC [1] [µg/mL] | ED50 [2] [µM] | MIC [3] [µg/mL] | MIC [4] [µg/mL] | MIC [5] [µg/mL] | Activity [6] | Activity [7] | Activity [8] | Activity [9] |
| --- | --- | --- | --- | --- | --- | --- | --- | --- | --- |
| O[C@]12CCCCCC[C@@H]3CCN4CCC[C@@H](CCCCCC[C@@H]5CCN(CCC1)[C@H]2O5)[C@@H]4O3 | 100 (≈ 216 µM) | 0.8 | 100 (≈ 216 µM) | 100 (≈ 216 µM) | 100 (≈ 216 µM) |  |  |  |  |
| OC(Cn1cncn1)(Cn1cncn1)c1ccc(F)cc1F [FLUCONAZOLE] | 100 (≈ 327 µM) |  | 100 (≈ 327 µM) | 1 (≈ 3.27 µM) | 100 (≈ 327 µM) |  |  |  |  |
| C[C@@H]1[C@H](O)[C@@H](C)/C=C/C=C/C=C/C=C/C=C/C=C/C=C/[C@H](O[C@@H]2O[C@H](C)[C@@H](O)[C@H](N)[C@@H]2O)C[C@@H]2O[C@](O)(C[C@@H](O)C[C@@H](O)[C@H](O)CC[C@@H](O)C[C@@H](O)CC(=O)O[C@H]1C)C[C@H](O)[C@H]2C(=O)O [AMPHOTERICIN B] |  |  | 1 (≈ 1.08 µM) | 0.3 (≈ 0.325 µM) | 1 (≈ 1.08 µM) |  |  |  |  |
| C1CCC[C@@H]2CCCN3CC[C@@H](CCCCCC[C@@H]4CCCN5CC[C@@H](CC1)O[C@@H]45)O[C@@H]23 | 100 (≈ 224 µM) |  | 100 (≈ 224 µM) | 100 (≈ 224 µM) | 100 (≈ 224 µM) |  |  |  |  |
| O[C@]12CCCCCC[C@@H]3CCN4CCC[C@H](CCCCCC[C@@H]5CCN(CCC1)[C@H]2O5)[C@@H]4O3 [(+)-DEMETHYLXESTOSPONGIN B] | 30 (≈ 64.8 µM) |  | 30 (≈ 64.8 µM) | 100 (≈ 216 µM) | 30 (≈ 64.8 µM) |  |  |  |  |
| C1CCC[C@H]2CCCN3CC[C@@H](CCCCCC[C@@H]4CCCN5CC[C@@H](CC1)O[C@@H]45)O[C@@H]23 | 30 (≈ 67.2 µM) | 0.3 | 30 (≈ 67.2 µM) | 100 (≈ 224 µM) | 100 (≈ 224 µM) |  |  |  |  |
| O[C@H]1C[C@H]2CCCCCC[C@@H]3CCN4CCC[C@@H](CCCCCC[C@@H]5CCN(C1)[C@H]2O5)[C@@H]4O3 |  | 6.4 |  |  |  | inactive | inactive | inactive | inactive |
